ChEMBL document CHEMBL1122270, “N-(4-substituted-thiazolyl)oxamic acid derivatives, a new series of potent, orally active antiallergy agents” (1983)

Assays:
Type in all cases: functional
Rattus norvegicus [1] = assay: Antiallergic activity by rat passive cutaneous anaphylaxis (PCA) assay when administered per orally;value ranges between (1.4-4.6.); settings: po
Summary of the method: (§1)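 Rats were passively sensitized intradermally with diluted reaginic anti-ovalbumin serum 24 h before challenge. Compound was suspended in 1% acacia and dosed by oral feeding needle at 1 mL/kg. After 20-30 min, rats were challenged with 0.02 mg ovalbumin in 0.5 mL 2% Evans Blue. Blued areas were measured 30 min after challenge. Six rats per dose; ED50 is 50% area reduction from control, with 95% confidence limits.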

Rattus norvegicus [2] = assay: Antiallergic activity by rat passive cutaneous anaphylaxis (PCA) assay when administered iv;value ranges between (0.07-1.70).
Summary of the method: (§2)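 Male rats sensitized by id injection of diluted rat anti-ovalbumin reaginic serum (0.1 mL each side of shaved back). 24 h later, compound in saline was mixed with 5 mg ovalbumin in 0.5 mL 2% Evans Blue and given iv at 1 mL/kg. Blued-spot diameters were read 30 min later. Six rats per group; ED50 is 50% area reduction versus control, with 95% confidence limits.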

Rattus norvegicus [3] = assay: Antiallergic activity by rat passive cutaneous anaphylaxis (PCA) assay when administered per orally;value ranges between( 0.4-3.0.); settings: po; summary of the method: as §1
Rattus norvegicus [4] = assay: Antiallergic activity by rat passive cutaneous anaphylaxis (PCA) assay when administered per orally; settings: po; summary of the method: as §1
Rattus norvegicus [5] = assay: Antiallergic activity by rat passive cutaneous anaphylaxis (PCA) assay when administered per orally;value ranges between (0.4-0.8.); settings: po; summary of the method: as §1
Rattus norvegicus [6] = assay: Antiallergic activity by rat passive cutaneous anaphylaxis (PCA) assay when administered per orally.;value ranges between (1.3-3.2); settings: po; summary of the method: as §1
Rattus norvegicus [7] = assay: antiallergic activity by rat passive cutaneous anaphylaxis (PCA) assay when administered iv; summary of the method: as §2
Rattus norvegicus [8] = assay: Antiallergic activity by rat passive cutaneous anaphylaxis (PCA) assay when administered per orally;value ranges between (0.64-6.67).; settings: po; summary of the method: as §1
Rattus norvegicus [9] = assay: Antiallergic activity by rat passive cutaneous anaphylaxis (PCA) assay when administered per orally;value ranges between (0.15-0.94.); settings: po; summary of the method: as §1
Rattus norvegicus [10] = assay: Antiallergic activity by rat passive cutaneous anaphylaxis (PCA) assay when administered iv;value ranges between (0.07-0.4.); summary of the method: as §2
Rattus norvegicus [11] = assay: Antiallergic activity by rat passive cutaneous anaphylaxis (PCA) assay when administered iv;value ranges between (0.2-1.1).; summary of the method: as §2
Rattus norvegicus [12] = assay: Antiallergic activity by rat passive cutaneous anaphylaxis (PCA) assay when administered per orally;value ranges between (1.0-4.8).; settings: po; summary of the method: as §1
Rattus norvegicus [13] = assay: Antiallergic activity by rat passive cutaneous anaphylaxis (PCA) assay when administered per orally;value ranges between (0.11-0.75.); settings: po; summary of the method: as §1
Rattus norvegicus [14] = assay: Antiallergic activity by rat passive cutaneous anaphylaxis (PCA) assay when administered iv;value ranges between 0.23-2.24; summary of the method: as §2
Rattus norvegicus [15] = assay: Antiallergic activity by rat passive cutaneous anaphylaxis (PCA) assay when administered perorally; value ranges between (1.3-3.3); settings: po; summary of the method: as §1
Rattus norvegicus [16] = assay: Antiallergic activity by rat passive cutaneous anaphylaxis (PCA) assay when administered per orally;value ranges between (0.5-3.27); settings: po; summary of the method: as §1
Rattus norvegicus [17] = assay: Antiallergic activity by rat passive cutaneous anaphylaxis (PCA) assay when administered iv.;value ranges between (0.04-0.3); summary of the method: as §2
Rattus norvegicus [18] = assay: Antiallergic activity by rat passive cutaneous anaphylaxis (PCA) assay when administered perorally; value ranges between (0.4-2.3.); settings: po; summary of the method: as §1
Rattus norvegicus [19] = assay: Antiallergic activity by rat passive cutaneous anaphylaxis (PCA) assay when administered iv;value ranges between (0.56-2.74); summary of the method: as §2

## NCCO.O=C(O)C(=O)Nc1nc(-c2ccc([N+](=O)[O-])cc2)cs1
Rattus norvegicus [1]
  ED50: 2.5 mg/kg

## CN(C)c1cccc(-c2csc(NC(=O)C(=O)O)n2)c1.NCCO
Rattus norvegicus [2]
  ED50: 0.35 mg/kg
Rattus norvegicus [3]
  ED50: 1.7 mg/kg

## NCCO.O=C(O)C(=O)Nc1nc(-c2ccncc2)cs1
Rattus norvegicus [4]
  ED50: > 3 mg/kg

## CCOC(=O)C(=O)Nc1nc(-c2ccc(OC)c(OC)c2)cs1
Rattus norvegicus [4]
  ED50: ~3 mg/kg

## CC(=O)Nc1ccc(-c2csc(NC(=O)C(N)=O)n2)cc1
Rattus norvegicus [4]
  ED50: > 10 mg/kg

## CCOc1ccc(-c2csc(NC(=O)C(=O)O)n2)cc1.NCCO
Rattus norvegicus [5]
  ED50: 0.54 mg/kg

## CCOC(=O)C(=O)Nc1nc(-c2ccc(OCC)cc2)cs1
Rattus norvegicus [6]
  ED50: 2.1 mg/kg

## NCCO.O=C(O)C(=O)Nc1nc(-c2cccnc2)cs1
Rattus norvegicus [4]
  ED50: > 10 mg/kg

## Cc1cc(-c2csc(NC(=O)C(=O)O)n2)ccc1O.NCCO
Rattus norvegicus [4]
  ED50: ~1 mg/kg

## CCOC(=O)C(=O)Nc1nc(-c2ccc(OC)cc2O)cs1
Rattus norvegicus [4]
  ED50: ~1 mg/kg

## COc1cc(-c2csc(NC(=O)C(=O)O)n2)ccc1O.NCCO
Rattus norvegicus [7]
  ED50: < 0.1 mg/kg
Rattus norvegicus [8]
  ED50: 2.1 mg/kg

## NCCO.O=C(O)C(=O)Nc1nc(-c2ccc(O)c(O)c2)cs1
Rattus norvegicus [7]
  ED50: 0.08 mg/kg
Rattus norvegicus [4]
  ED50: 0.1 mg/kg

## COc1cc(OC)cc(-c2csc(NC(=O)C(=O)O)n2)c1
Rattus norvegicus [7]
  ED50: ~0.1 mg/kg
Rattus norvegicus [4]
  ED50: ~1 mg/kg

## CCOC(=O)C(=O)Nc1nc(-c2cc(OC)ccc2OC)cs1
Rattus norvegicus [4]
  ED50: > 10 mg/kg

## CCOC(=O)C(=O)Nc1nc(-c2cc(OC)cc(OC)c2)cs1
Rattus norvegicus [4]
  ED50: ~10 mg/kg

## CC(=O)N1c2ccccc2Sc2ccc(-c3csc(NC(=O)C(=O)O)n3)cc21.NCCO
Rattus norvegicus [4]
  ED50: ~10 mg/kg

## CCCCOC(=O)C(=O)Nc1nc(-c2ccc(C(=O)OCC)cc2)cs1
Rattus norvegicus [4]
  ED50: > 10 mg/kg

## CCOC(=O)C(=O)Nc1nc(-c2ccc(O)c(O)c2)cs1
Rattus norvegicus [4]
  ED50: 1.4 mg/kg

## CCOC(=O)C(=O)Nc1nc(-c2ccc3c(c2)OCC(CN2CCCCC2)O3)cs1 (configuration not stated)
Rattus norvegicus [4]
  ED50: > 10 mg/kg

## CCOC(=O)C(=O)Nc1nc(-c2ccc3c(c2)OCCO3)cs1
Rattus norvegicus [4]
  ED50: > 10 mg/kg

## CCCC(=O)Nc1ccc(-c2csc(NC(=O)C(=O)OCC)n2)cc1
Rattus norvegicus [7]
  ED50: < 0.3 mg/kg
Rattus norvegicus [4]
  ED50: > 10 mg/kg

## CC(=O)Nc1ccc(-c2csc(NC(=O)C(=O)O)n2)cc1
Rattus norvegicus [9]
  ED50: 0.37 mg/kg
Rattus norvegicus [10]
  ED50: 0.16 mg/kg

## CCOC(=O)C(=O)Nc1nc(-c2ccc3oc(C)c(C)c(=O)c3c2)cs1
Rattus norvegicus [4]
  ED50: > 3 mg/kg

## COc1ccc(-c2csc(NC(=O)C(=O)O)n2)c(OC)c1
Rattus norvegicus [11]
  ED50: 0.39 mg/kg
Rattus norvegicus [4]
  ED50: > 10 mg/kg

## CCOC(=O)C(=O)Nc1nc(-c2ccc(C(=O)OCC)cc2)cs1
Rattus norvegicus [4]
  ED50: > 10 mg/kg

## NCCO.O=C(O)C(=O)Nc1nc(-c2ccc(Sc3ccccc3)cc2)cs1
Rattus norvegicus [4]
  ED50: > 30 mg/kg

## CCOC(=O)C(=O)Nc1nc(-c2cccc(O)c2)cs1
Rattus norvegicus [4]
  ED50: > 10 mg/kg

## CCOC(=O)C(=O)Nc1nc(-c2ccc(O)c(C)c2)cs1
Rattus norvegicus [12]
  ED50: 2.2 mg/kg

## CCOC(=O)C(=O)Nc1nc(-c2ccc(NC(C)=O)cc2)cs1
Rattus norvegicus [13]
  ED50: 0.29 mg/kg

## CCOC(=O)C(=O)Nc1nc(-c2ccccc2C(=O)OC)cs1
Rattus norvegicus [4]
  ED50: > 10 mg/kg

## CC(=O)c1cc(-c2csc(NC(=O)C(=O)O)n2)ccc1O.NCCO.NCCO
Rattus norvegicus [14]
  ED50: 0.71 mg/kg
Rattus norvegicus [4]
  ED50: ~1 mg/kg

## NC(=O)C(=O)Nc1ccc(-c2csc(NC(=O)C(N)=O)n2)cc1
Rattus norvegicus [4]
  ED50: ~1 mg/kg

## Cc1sc(NC(=O)C(=O)O)nc1-c1ccccc1.NCCO
Rattus norvegicus [15]
  ED50: 2.5 mg/kg

## CCOC(=O)C(=O)Nc1nc(-c2ccc(NC(=O)C(F)(F)F)cc2)cs1
Rattus norvegicus [4]
  ED50: ~1 mg/kg

## CCOC(=O)C(=O)Nc1nc(-c2ccc(N(C)C)cc2)cs1
Rattus norvegicus [7]
  ED50: ~0.3 mg/kg
Rattus norvegicus [4]
  ED50: ~1 mg/kg

## COC(=O)C(=O)Nc1nc(-c2ccc(OC)c(OC)c2)cs1
Rattus norvegicus [16]
  ED50: 1.2 mg/kg

## Cc1cc(O)ccc1-c1csc(NC(=O)C(=O)O)n1.NCCO
Rattus norvegicus [7]
  ED50: 1 mg/kg
Rattus norvegicus [4]
  ED50: > 10 mg/kg

## NCCO.O=C(O)C(=O)Nc1nc(-c2ccc(F)cc2)cs1
Rattus norvegicus [17]
  ED50: 0.11 mg/kg
Rattus norvegicus [18]
  ED50: 0.9 mg/kg

## NCCO.O=C(O)C(=O)Nc1nc(-c2ccc(Oc3ccccc3)cc2)cs1
Rattus norvegicus [4]
  ED50: > 10 mg/kg

## O=C([O-])c1cc(=O)c2c(OCC(O)COc3cccc4oc(C(=O)[O-])cc(=O)c34)cccc2o1.[Na+].[Na+] [CROMOLYN SODIUM]
Rattus norvegicus [19]
  ED50: 1.24 mg/kg

## CCOC(=O)C(=O)Nc1nc(-c2ccc(OC)cc2)cs1 [TIOXAMAST]
Rattus norvegicus [4]
  ED50: ~10 mg/kg
